Assay [1] can be described thus: Her2 expression decrease, cell viability multiplex – SKBR3 breast tumor cells, AlphaScreen, ATP viability, primary screen (AID 461;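 active = Her2 level under about 52% in both replicate screens, with viability over 70% of control, limit read from the data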;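 as to Her2 level: lower value means less Her2 protein in the cells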;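 as to viability: percent of carrier control wells set as 100% viability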). Particulars: SKBR3 Her2 protein level, 18-24 h, measured here: SKBR3 viability, ATP luminescence, at 10 µM. (Alpha assays give light when donor and acceptor beads are brought close together.)
Assay [2] concerns the target Receptor tyrosine-protein kinase erbB-2 (Homo sapiens) (UniProt P04626). The description is as above. Particulars: 18-24 h, at 10 µM, stronger effect = lower value.
A short description of assay [3]: reduced viability of SK-BR-3 breast cancer cells – cell-based, 24 h, human, pilot screen (AID 572).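 Also: compound exposure lasted between 18 and 24 h rather than exactly 24 h; 100% = carrier-treated control wells.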 The conditions noted are these: SK-BR-3 viability, CellTiter-Glo luminescence, at 10 µM, stronger effect = lower value. A general note: ATP-based viability assays read luminescence as a measure of living cells.
Assay [4] is described as follows: HUVEC growth inhibition – cell-based, human, primary screen (AID 575;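 active = viability at or below 30% in both replicate assays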;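 also: 100% = median of untreated cell wells with 0.1% DMSO on each plate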). The conditions noted are these: HUVEC proliferation, CellTiter-Glo luminescence, 72 h; at 10 µM; stronger effect = lower value. Summed up: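 Test system: primary human umbilical vein endothelial cells. Quantity: 1250 cells/well. Compound: single 10 µM dose, 0.1% DMSO, from 5x medium stock. Timing: 72 h treatment at 37 °C. Detection: ATP-based CellTiter-Glo luminescent read. Benchmarks: vehicle and MePR control wells. Format: 384-well plates coated with collagen.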

The nature of assay [5]: H69AR cell proliferation blockers – human, duplicate replicates, primary screen (AID 580;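 active = viability at or under a set limit in both replicates, limit being median viability minus 3 SD, cut at about 48% in these data, passing the limit was not always enough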;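 also: 100% = mean luminescence of untreated wells and 0% = no signal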). The conditions noted are these: H69AR lung tumor cells viability, ATP luminescence, 72 h; at 10 µM; stronger effect = lower value.
Assay [6] is described as follows: MRP1 drug-resistance reversers in H69AR cells – cell-based, doxorubicin co-treatment, pilot screen (AID 601;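 active = viability loss from added drug above about 55%, and viability with drug at most 40%, in both replicates, limit read from the data, passing the limit was not always enough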). Particulars: CellTiter-Glo, 72 h, at 10 µM; for differential viability (reversal): stronger effect = higher value.
The nature of assay [7]: yeast transport mutant growth inhibition pilot in 384-well plates, post-Golgi transport modulator project (AID 636; in the data active = inhibition above about 31%). Particulars: absorbance 615 nm, about 18 h, stronger effect = higher value.
Assay [8] can be described thus: growth suppression of yeast trafficking mutant, preliminary HTS, modulators of trafficking downstream of Golgi apparatus project, 1536-format plate, OD 615 nm (AID 637; in the data active = inhibition above about 30%). Particulars: yeast transport mutant growth, absorbance 615 nm, 18 h; stronger effect = higher value.
Setting [9] is: H69AR cells + 2 uM doxorubicin, measured here: viability with 2 uM doxorubicin, stronger effect = lower value.
Setting [10] is: H69AR cells, compound alone cytotoxicity.

Molecules are shown by their SMILES. Calls of active or inactive are those of the source.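 The calls were made as follows, unless noted: active = viability at or below 10% of carrier control in both of two separate runs; inconclusive = viability at or below 10% in only one of the two runs; inactive = the rest.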

Receptor tyrosine-protein kinase erbB-2 (Homo sapiens), sequence (P04626 whole entry, looked up): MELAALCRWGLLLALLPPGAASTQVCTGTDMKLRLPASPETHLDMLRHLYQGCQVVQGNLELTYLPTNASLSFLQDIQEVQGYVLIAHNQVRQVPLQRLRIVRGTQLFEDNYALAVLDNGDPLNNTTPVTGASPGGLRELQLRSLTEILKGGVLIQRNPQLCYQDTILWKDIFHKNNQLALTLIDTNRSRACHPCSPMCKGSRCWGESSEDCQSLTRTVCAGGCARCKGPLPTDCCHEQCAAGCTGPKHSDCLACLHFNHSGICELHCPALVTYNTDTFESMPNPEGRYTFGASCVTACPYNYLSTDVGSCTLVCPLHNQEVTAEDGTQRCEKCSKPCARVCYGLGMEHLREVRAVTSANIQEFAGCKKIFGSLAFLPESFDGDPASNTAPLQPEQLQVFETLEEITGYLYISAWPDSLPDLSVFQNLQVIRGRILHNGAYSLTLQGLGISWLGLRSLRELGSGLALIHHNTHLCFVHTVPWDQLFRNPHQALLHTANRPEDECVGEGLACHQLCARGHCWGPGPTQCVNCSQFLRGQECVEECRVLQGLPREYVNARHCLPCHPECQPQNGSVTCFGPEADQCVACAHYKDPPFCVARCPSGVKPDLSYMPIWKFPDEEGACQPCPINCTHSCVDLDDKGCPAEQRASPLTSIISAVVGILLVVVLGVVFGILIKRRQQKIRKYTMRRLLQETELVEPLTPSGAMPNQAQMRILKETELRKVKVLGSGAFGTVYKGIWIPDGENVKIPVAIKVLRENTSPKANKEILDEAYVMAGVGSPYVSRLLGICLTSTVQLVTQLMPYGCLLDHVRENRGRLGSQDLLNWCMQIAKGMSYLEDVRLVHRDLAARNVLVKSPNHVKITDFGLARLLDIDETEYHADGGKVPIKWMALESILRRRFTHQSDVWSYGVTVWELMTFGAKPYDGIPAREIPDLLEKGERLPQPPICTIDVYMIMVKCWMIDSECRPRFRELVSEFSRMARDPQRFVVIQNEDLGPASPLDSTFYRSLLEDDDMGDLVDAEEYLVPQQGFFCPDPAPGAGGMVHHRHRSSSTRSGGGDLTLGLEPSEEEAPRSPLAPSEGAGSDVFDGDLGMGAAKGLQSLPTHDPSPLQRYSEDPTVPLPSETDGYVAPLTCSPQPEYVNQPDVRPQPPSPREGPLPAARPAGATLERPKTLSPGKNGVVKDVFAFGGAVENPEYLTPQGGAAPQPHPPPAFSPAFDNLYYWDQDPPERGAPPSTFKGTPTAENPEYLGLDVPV

A word on the viability: it is a read-out of living cells in per cent, often relative to untreated cells. As usually defined, the inhibition is the drop in the measured response relative to a control, in per cent. `NCc1cccc(-n2cccn2)c1`: the viability was 110% in assay [1]; 110% (inactive) in assay [3]; 93.2% (inactive) in assay [4]; 82.6% (inactive) in assay [5]; 92.8% in assay [6] (setting [9]); 82.6% in assay [6] (setting [10]). Moreover, in assay [2], the Her2 level was 103% (inactive). The differential viability (reversal) in assay [6] (H69AR cells + 2 uM doxorubicin) was -10.1% (inactive). Moreover, the inhibition in assay [7] was -3.64% (inactive); in assay [8] it was -2.7% (inactive).
In the case of `O=c1oc2ccccc2n1CCc1ccccc1`, the viability was 109% in assay [1]; 109% (inactive) in assay [3]; 84.6% (inactive) in assay [4]; 93.7% (inactive) in assay [5]; 84.6% in assay [6] (setting [9]); 93.7% in assay [6] (setting [10]). In assay [2], the Her2 level was 97.5% (inactive). Also, the differential viability (reversal) in assay [6] (H69AR cells + 2 uM doxorubicin) is 9.07% (inactive). The inhibition was -5.92% (inactive) in assay [7] and 0.98% (inactive) in assay [8].
For the molecule `COC(=O)c1sc(NC(=O)c2ccoc2C)nc1C`, the viability was 110% in assay [1]; 110% (inactive) in assay [3]; 61.8% (inactive) in assay [4]; 75.3% (inactive) in assay [5]; 72.9% in assay [6] (setting [9]); 75.3% in assay [6] (setting [10]). For the same molecule, the Her2 level in assay [2] was 118% (inactive). Also, the differential viability (reversal) in assay [6] (H69AR cells + 2 uM doxorubicin) was 2.44% (inactive). The results for the inhibition in assay [7] and in assay [8] were -3.07% (inactive) and 8.06% (inactive), respectively.
Consider `COc1ccc(-c2noc(CSc3nc(N)c(-c4ccccc4)c(=O)[nH]3)n2)cc1OC`, for which the viability in assay [1] was 106%; in assay [3] it was 106% (inactive); in assay [4], 94.6% (inactive); in assay [5] it was 84.7% (inactive); in assay [6] (setting [9]), 85.4%; in assay [6] (setting [10]), 84.7%. Moreover, the Her2 level in assay [2] is 94.5% (inactive). In addition, the differential viability (reversal) in assay [6] (H69AR cells + 2 uM doxorubicin) is -0.7% (inactive). Besides, the inhibition in assay [7] was -4.13% (inactive); in assay [8] it was -3.97% (inactive).
As for `CC(C)COc1ccc(C2NC(=O)NC2=O)cc1` (stereo not given), the viability in assay [1] was 85.5%; in assay [3], 85.5% (inactive); in assay [4] it was 96.3% (inactive); in assay [5] it was 103% (inactive); in assay [6] (setting [9]) it was 103%; in assay [6] (setting [10]) it was 103%. For the same molecule, the Her2 level in assay [2] was 106% (inactive). Besides, the differential viability (reversal) in assay [6] (H69AR cells + 2 uM doxorubicin) is -0.53% (inactive). Besides, the inhibition in assay [7] is -0.52% (inactive); in assay [8] it was -8.67% (inactive).
For the molecule `Cc1onc(-c2ccccc2)c1C(=O)Nc1ccnn1C1CCCCC1`, the viability in assay [1] was 99.5%; in assay [3] it was 99.5% (inactive); in assay [4], 91.3% (inactive); in assay [5], 90.6% (inactive); in assay [6] (setting [9]) it was 95.3%; in assay [6] (setting [10]), 90.6%. Also, in assay [2], the Her2 level is 97.5% (inactive). Further, the differential viability (reversal) in assay [6] (H69AR cells + 2 uM doxorubicin) was -4.68% (inactive). Moreover, the inhibition in assay [7] is -5.6% (inactive); in assay [8], -2.95% (inactive).
With `O=C(Nc1cccnc1)Nc1ccc2c(c1)OCO2`, the viability in assay [1] is 102%; in assay [3] it was 102% (inactive); in assay [4], 78.1% (inactive); in assay [5] it was 82.7% (inactive); in assay [6] (setting [9]), 69.8%; in assay [6] (setting [10]), 82.7%. The Her2 level in assay [2] was 74% (inactive). Moreover, the differential viability (reversal) in assay [6] (H69AR cells + 2 uM doxorubicin) is 12.9% (inactive). For the same molecule, the inhibition is -2.24% (inactive) in assay [7] and 6.03% (inactive) in assay [8].
For `CCN(CC)S(=O)(=O)c1cccc2c(N(C)C)cccc12`, the viability in assay [1] is 99.5%; in assay [3] it was 99.5% (inactive); in assay [4] it was 107% (inactive); in assay [5] it was 93.3% (inactive); in assay [6] (setting [9]), 89.2%; in assay [6] (setting [10]) it was 93.3%. Also, the Her2 level in assay [2] is 112% (inactive). The differential viability (reversal) in assay [6] (H69AR cells + 2 uM doxorubicin) was 4.14% (inactive). The inhibition in assay [7] is -4.93% (inactive); in assay [8] it was -4.52% (inactive).
With `CCN(c1c(C)n(C)n(-c2ccccc2)c1=O)S(C)(=O)=O`, the viability in assay [1] is 98.5%; in assay [3] it was 98.5% (inactive); in assay [4], 102% (inactive); in assay [5] it was 95.6% (inactive); in assay [6] (setting [9]), 88.7%; in assay [6] (setting [10]) it was 95.6%. Besides, in assay [2], the Her2 level was 79.5% (inactive). Also, in assay [6] (H69AR cells + 2 uM doxorubicin), the differential viability (reversal) was 6.92% (inactive). In addition, the values for the inhibition in assay [7] and in assay [8] were -6.76% (inactive) and 4.29% (inactive), respectively.
`CC(NC(=O)c1ccc(F)cc1)C(c1cccs1)N1CCN(C)CC1` (stereo not given): the viability in assay [1] was 90.5%; in assay [3], 90.5% (inactive); in assay [4] it was 98% (inactive); in assay [5] it was 91.9% (inactive); in assay [6] (setting [9]), 91.7%; in assay [6] (setting [10]) it was 91.9%. Besides, the Her2 level in assay [2] was 86.5% (inactive). In addition, in assay [6] (H69AR cells + 2 uM doxorubicin), the differential viability (reversal) is 0.16% (inactive). The inhibition in assay [7] is -6% (inactive); in assay [8], 3.44% (inactive).
`CC(Oc1ccccc1)C(=O)NC1CCN(Cc2ccccc2)CC1` (stereo not given): the viability in assay [1] is 93%; in assay [3], 93% (inactive); in assay [4], 90.7% (inactive); in assay [5], 93.5% (inactive); in assay [6] (setting [9]) it was 86.1%; in assay [6] (setting [10]), 93.5%. Further, the Her2 level in assay [2] was 83% (inactive). For the same molecule, the differential viability (reversal) in assay [6] (H69AR cells + 2 uM doxorubicin) is 7.39% (inactive). Also, the inhibition in assay [7] was -5.6% (inactive); in assay [8], 3.65% (inactive).
On to `CCCC(=O)OCCn1c(Br)nc2c1c(=O)[nH]c(=O)n2C`, for which the viability was 98.5% in assay [1]; 98.5% (inactive) in assay [3]; 89.4% (inactive) in assay [4]; 93.5% (inactive) in assay [5]; 88.2% in assay [6] (setting [9]); 93.5% in assay [6] (setting [10]). In assay [2], the Her2 level was 86.5% (inactive). For the same molecule, in assay [6] (H69AR cells + 2 uM doxorubicin), the differential viability (reversal) was 5.21% (inactive). Moreover, the values for the inhibition in assay [7] and in assay [8] were -1.47% (inactive) and 1.45% (inactive), respectively.
For `O=C(CSCc1cccc(F)c1)N1CCN(c2ccccc2)CC1`, the viability in assay [1] is 92%; in assay [3], 92% (inactive); in assay [4], 91% (inactive); in assay [5], 101% (inactive); in assay [6] (setting [9]), 96%; in assay [6] (setting [10]) it was 101%. Also, the Her2 level in assay [2] was 93.5% (inactive). In assay [6] (H69AR cells + 2 uM doxorubicin), the differential viability (reversal) was 5.28% (inactive). For the same molecule, the inhibition in assay [7] is -5% (inactive); in assay [8] it was -4.67% (inactive).
In the case of `COCCn1c(NCc2ccc(C)cc2)nc2c1c(=O)[nH]c(=O)n2C`, the viability is 108% in assay [1]; 108% (inactive) in assay [3]; 87.2% (inactive) in assay [4]; 107% (inactive) in assay [5]; 99.5% in assay [6] (setting [9]); 107% in assay [6] (setting [10]). Besides, the Her2 level in assay [2] is 87.5% (inactive). The differential viability (reversal) in assay [6] (H69AR cells + 2 uM doxorubicin) is 7.44% (inactive). Besides, the inhibition in assay [7] was -2.27% (inactive); in assay [8] it was -1.29% (inactive).
Regarding `CC1=C(c2ccc(Cl)cc2)[N+](=O)C(C)(C)N1[O-]`, the viability in assay [1] was 99.5%; in assay [3], 99.5% (inactive); in assay [4], 110% (inactive); in assay [5] it was 89.6% (inactive); in assay [6] (setting [9]) it was 93.8%; in assay [6] (setting [10]), 89.6%. For the same molecule, the Her2 level in assay [2] was 95.5% (inactive). In addition, the differential viability (reversal) in assay [6] (H69AR cells + 2 uM doxorubicin) was -4.19% (inactive). The inhibition in assay [7] is -4.52% (inactive); in assay [8], -10.2% (inactive).
On to `CCOC(=O)N1CCC(NC(=O)CCc2c(C)nc3c(c(C)nn3C(C)(C)C)c2C)CC1`, for which the viability was 91% in assay [1]; 91% (inactive) in assay [3]; 82.2% (inactive) in assay [4]; 85.1% (inactive) in assay [5]; 83.9% in assay [6] (setting [9]); 85.1% in assay [6] (setting [10]). Also, the Her2 level in assay [2] is 78.5% (inactive). Also, the differential viability (reversal) in assay [6] (H69AR cells + 2 uM doxorubicin) is 1.25% (inactive). The values for the inhibition in assay [7] and in assay [8] were -4.61% (inactive) and -3.02% (inactive), respectively.

(Values after PubChem BioAssay.)
